From ChEMBL document CHEMBL4052814, “GNE-781, A Highly Advanced Potent and Selective Bromodomain Inhibitor of Cyclic Adenosine Monophosphate Response Element Binding Protein, Binding Protein (CBP)” (J Med Chem, 2017) come the findings set out here.

Data set [1] is described as follows: Volume of distribution at steady state in CD-1 mouse at 1 mg/kg, iv or 5 mg/kg, po by LC-MS/MS method. The data set is classed as ADME, organism-based. The note with it: in vivo, read-out: Vdss. In short, it runs like this:
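Female CD-1 mice, 6–9 weeks old, n=3 per route. Dosing was 1 mg/kg i.v. in PEG400/water 35/65 or 5 mg/kg p.o. in 0.5% methylcellulose/0.2% Tween 80. Serial tail-nick blood was taken to 24 h and diluted in EDTA water. Quantified by LC-MS/MS (MRM, positive ESI), LLOQ 0.002 μM.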

For data set [2], the target named is Histone acetyltransferase p300 (Homo sapiens, UniProt Q09472). Description: Displacement of biotinylated histone H3K14 peptide ligand from human recombinant His-tagged P300 measured after 10 mins by TR-FRET assay. A general note: In TR-FRET formats the signal depends on donor and acceptor labels being close together.
Data set [3] has as its target Bromodomain adjacent to zinc finger domain protein 2B (Homo sapiens, UniProt Q9UIF8). The data set is described as follows: Displacement of biotinylated histone H3K14 peptide ligand from human recombinant His-tagged BAZ2B measured after 10 mins by TR-FRET assay.
The target of data set [4] is Bromodomain-containing protein 8 (Homo sapiens, UniProt Q9H0E9). The data set is described as follows: Displacement of biotinylated histone H3K14 peptide ligand from recombinant His-tagged BRD8 bromodomain-1 (unknown origin) measured after 10 mins by TR-FRET assay.
A further data set addresses Peregrin (Homo sapiens, UniProt P55201). The data set is described as follows: Displacement of biotinylated histone H3K14 peptide ligand from human recombinant His-tagged BRPF1 measured after 10 mins by TR-FRET assay.
The target in data set [5] is Histone acetyltransferase KAT2B (Homo sapiens, UniProt Q92831). Description: Displacement of biotinylated histone H3K14 peptide ligand from human recombinant His-tagged PCAF measured after 10 mins by TR-FRET assay.
Data set [6] concerns the target Transcription initiation factor TFIID subunit 1 (Homo sapiens, UniProt P21675). The data set is described as follows: Displacement of biotinylated histone H3K14 peptide ligand from human recombinant His-tagged TAF1 bromodomain-1 measured after 10 mins by TR-FRET assay.
The nature of data set [7]: Protein binding in mouse plasma at 5 uM incubated for 4 hrs measured by LC-MS/MS method. It counts as ADME, cell-free. The note with it: read-out: PPB (converted).
The nature of data set [8]: Protein binding in dog plasma at 5 uM incubated for 4 hrs measured by LC-MS/MS method. The data set is classed as ADME, cell-free, Canis lupus familiaris. The following applies: read-out: PPB (converted).
The nature of data set [9]: Clearance in CD-1 mouse at 1 mg/kg, iv or 5 mg/kg, po by LC-MS/MS method. The note with it: in vivo. The data set is classed as ADME, organism-based. The method, boiled down: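 Female CD-1 mice, 6–9 weeks, n = 3 per route. Dosed 1 mg/kg i.v. in PEG400/water (35/65) or 5 mg/kg p.o. as a suspension in 0.5% methylcellulose, 0.2% Tween 80. Serial tail-nick blood sampled to 24 h, diluted in EDTA-water. Parent drug measured by non-validated LC-MS/MS after acetonitrile precipitation with an indomethacin internal standard.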

Data set [10] in a line: Clearance in cynomolgus monkey at 1 mg/kg, iv or 5 mg/kg, po by LC-MS/MS method. It counts as ADME, organism-based, Macaca fascicularis. The note with it: in vivo. In short, it runs like this: (§1)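 Non-naïve male cynomolgus monkeys, at least 2 years old, n = 3 per route. Given 1 mg/kg i.v. in EtOH/PEG400/water (20/15/65) or 5 mg/kg p.o. in 0.5% methylcellulose, 0.2% Tween 80; oral groups fasted. Plasma (K2EDTA) collected pre-dose to 24 h. Analysed by non-validated LC-MS/MS.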

The nature of data set [11]: Half life in beagle dog at 1 mg/kg, iv or 5 mg/kg, po by LC-MS/MS method. The data set is classed as ADME, organism-based, Canis lupus familiaris. The following applies: in vivo. The method, boiled down:
(§2)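 Non-naïve male beagle dogs, n = 3 per route. Dosed 1 mg/kg i.v. in EtOH/PEG400/water (20/15/65) or 5 mg/kg p.o. in 0.5% methylcellulose, 0.2% Tween 80; oral groups fasted overnight until 4 h post-dose. Peripheral blood taken pre-dose to 24 h and processed to K2EDTA plasma. Analysed by non-validated LC-MS/MS.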

A short description of data set [12]: Oral bioavailability in Sprague-Dawley rat at 5 mg/kg by LC-MS/MS method. The data set is classed as ADME, organism-based. The following applies: in vivo. In short, it runs like this: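 Male Sprague-Dawley rats, 6–9 weeks, n = 3 per route. Dosed 1 mg/kg i.v. in PEG400/water (35/65) or 5 mg/kg p.o. in 0.5% methylcellulose, 0.2% Tween 80; oral groups fasted overnight until 4 h post-dose. Catheter blood sampled 0.033–24 h into K2EDTA and spun to plasma. Analysed by non-validated LC-MS/MS.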

Data set [13] in a line: Oral bioavailability in beagle dog at 5 mg/kg by LC-MS/MS method. The data set is classed as ADME, organism-based, Canis lupus familiaris. The note with it: in vivo. In short, it runs like this:
as §2

A short description of data set [14]: Volume of distribution at steady state in beagle dog at 1 mg/kg, iv or 5 mg/kg, po by LC-MS/MS method. It counts as ADME, organism-based, Canis lupus familiaris. The following applies: in vivo, read-out: Vdss. The method, boiled down:
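Non-naïve male beagle dogs or cynomolgus monkeys, n=3 per route. Dosing was 1 mg/kg i.v. in EtOH/PEG400/water 20/15/65 or 5 mg/kg p.o. in 0.5% methylcellulose/0.2% Tween 80; the p.o. group was fasted overnight. Peripheral blood was taken pre-dose to 24 h into K2EDTA and processed to plasma. Quantified by LC-MS/MS.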

Data set [15] in a line: Cmax in cynomolgus monkey at 1 mg/kg, iv or 5 mg/kg, po by LC-MS/MS method. The data set is classed as ADME, organism-based, Macaca fascicularis. The following applies: in vivo. In short, it runs like this:
as §1

The nature of data set [16]: AUClast in cynomolgus monkey at 1 mg/kg, iv or 5 mg/kg, po by LC-MS/MS method. The following applies: in vivo. The data set is classed as ADME, organism-based, Macaca fascicularis. The method, boiled down: as §1
Data set [17] is described as follows: Kinetic solubility of the compound in PBS at 200 uM at pH 7.4 after 24 hrs by LCMS-chemiluminescence nitrogen detection assay. It counts as physicochemical. The following applies: read-out: Kinetic_solubility. In short, it runs like this:
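A 10 mM DMSO stock was diluted into PBS pH 7.4 to give 200 µM compound in 2% DMSO. Samples were shaken for 24 h at room temperature at 1000 rpm, then filtered and diluted 2-fold. Each was injected twice into LCMS-CLND and quantified against a caffeine calibration curve with correction for nitrogen count.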

The species entered for the next data set is Homo sapiens. The data set is described as follows: Selectivity ratio of IC50 for human recombinant His-tagged BRD4 bromodomain-1 to IC50 for human recombinant His-tagged P300.
A further data set concerns Mus musculus. Description: In vivo inhibition of CBP in human MOLM16 cells xenografted in C.B-17 SCID beige mouse assessed as suppression of MYC transcript levels at 10 mg/kg administered via oral gavage […] measured 2 hrs post last dose by real time-PCR method relative to control. It counts as functional. In short, it runs like this: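 MOLM-16 subcutaneous xenografts in SCID beige mice received single oral doses of 3–30 mg/kg (n=3/group). Tumors were taken at time points from 2 to 24 h. MYC transcript was measured in tumor RNA by one-step TaqMan qRT-PCR with ACTB as housekeeping gene. Results are given relative to vehicle-treated animals by the comparative Ct method.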
On the technique in general: Xenograft models place foreign cells or tissue in a host animal.

The target of another data set is Cytochrome P450 1A2 (Homo sapiens, UniProt P05177). The data set is described as follows: Inhibition of CYP1A2 (unknown origin). The data set is classed as ADME.
The test system of the next data set is Plasma. The data set is described as follows: Drug uptake in plasma of C.B-17 SCID beige mouse xenografted with human MOLM16 cells at 3 to 30 mg/kg administered via oral gavage as bid for 21 days measured 2 to 24 hrs post last dose by LC-MS/MS method. It counts as ADME, organism-based. The following applies: in vivo.

≈ marks a conversion by molar mass, not a printed value.

Transcription initiation factor TFIID subunit 1, sequence (P21675 whole entry): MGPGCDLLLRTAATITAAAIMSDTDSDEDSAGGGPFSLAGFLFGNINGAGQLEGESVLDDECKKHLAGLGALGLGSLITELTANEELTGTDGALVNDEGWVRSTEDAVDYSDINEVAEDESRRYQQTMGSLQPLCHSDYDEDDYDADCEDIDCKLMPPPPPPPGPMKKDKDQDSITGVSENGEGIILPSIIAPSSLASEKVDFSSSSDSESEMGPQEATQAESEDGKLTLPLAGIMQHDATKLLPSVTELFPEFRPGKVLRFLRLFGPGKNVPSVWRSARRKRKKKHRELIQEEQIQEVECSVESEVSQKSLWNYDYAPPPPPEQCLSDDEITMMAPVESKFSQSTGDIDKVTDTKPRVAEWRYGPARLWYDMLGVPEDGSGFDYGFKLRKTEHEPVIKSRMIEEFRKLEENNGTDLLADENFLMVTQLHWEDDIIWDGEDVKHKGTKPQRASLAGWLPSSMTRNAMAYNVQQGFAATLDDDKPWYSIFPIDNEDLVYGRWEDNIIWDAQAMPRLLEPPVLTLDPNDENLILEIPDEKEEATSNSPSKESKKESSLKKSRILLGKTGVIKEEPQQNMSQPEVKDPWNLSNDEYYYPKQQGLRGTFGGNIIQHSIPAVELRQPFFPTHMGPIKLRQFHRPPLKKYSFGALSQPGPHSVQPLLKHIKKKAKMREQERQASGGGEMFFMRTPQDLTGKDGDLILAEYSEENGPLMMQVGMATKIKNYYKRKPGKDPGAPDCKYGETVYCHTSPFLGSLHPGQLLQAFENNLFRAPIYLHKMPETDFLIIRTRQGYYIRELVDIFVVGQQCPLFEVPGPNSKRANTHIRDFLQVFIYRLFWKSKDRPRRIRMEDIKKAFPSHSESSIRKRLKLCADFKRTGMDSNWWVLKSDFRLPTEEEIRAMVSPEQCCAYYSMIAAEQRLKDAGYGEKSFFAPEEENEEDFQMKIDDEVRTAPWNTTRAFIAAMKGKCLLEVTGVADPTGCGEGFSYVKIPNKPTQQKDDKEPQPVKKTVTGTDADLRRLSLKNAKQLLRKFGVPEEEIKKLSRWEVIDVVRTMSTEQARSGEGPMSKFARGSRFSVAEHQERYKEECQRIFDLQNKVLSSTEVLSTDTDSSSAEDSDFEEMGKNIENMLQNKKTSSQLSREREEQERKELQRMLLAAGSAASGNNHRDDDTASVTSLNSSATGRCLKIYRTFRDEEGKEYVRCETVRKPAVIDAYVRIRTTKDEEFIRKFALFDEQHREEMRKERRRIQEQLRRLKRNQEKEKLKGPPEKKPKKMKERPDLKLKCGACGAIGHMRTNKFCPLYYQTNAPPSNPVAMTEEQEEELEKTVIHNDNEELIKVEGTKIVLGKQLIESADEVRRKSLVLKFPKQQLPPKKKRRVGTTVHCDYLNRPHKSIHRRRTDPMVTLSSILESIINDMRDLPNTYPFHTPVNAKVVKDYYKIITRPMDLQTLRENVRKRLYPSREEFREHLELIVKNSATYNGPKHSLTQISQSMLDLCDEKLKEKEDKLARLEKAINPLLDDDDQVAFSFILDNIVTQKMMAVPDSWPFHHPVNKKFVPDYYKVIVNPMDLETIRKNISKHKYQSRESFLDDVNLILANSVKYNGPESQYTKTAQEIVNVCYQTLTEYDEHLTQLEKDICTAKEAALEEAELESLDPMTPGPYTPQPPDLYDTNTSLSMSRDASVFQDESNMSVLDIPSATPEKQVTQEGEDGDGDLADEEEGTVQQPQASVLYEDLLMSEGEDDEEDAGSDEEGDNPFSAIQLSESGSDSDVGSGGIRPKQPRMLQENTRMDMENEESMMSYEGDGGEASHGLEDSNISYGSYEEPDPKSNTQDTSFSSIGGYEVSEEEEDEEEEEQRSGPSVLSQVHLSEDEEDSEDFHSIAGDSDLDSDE
Histone acetyltransferase KAT2B, sequence (Q92831 whole entry): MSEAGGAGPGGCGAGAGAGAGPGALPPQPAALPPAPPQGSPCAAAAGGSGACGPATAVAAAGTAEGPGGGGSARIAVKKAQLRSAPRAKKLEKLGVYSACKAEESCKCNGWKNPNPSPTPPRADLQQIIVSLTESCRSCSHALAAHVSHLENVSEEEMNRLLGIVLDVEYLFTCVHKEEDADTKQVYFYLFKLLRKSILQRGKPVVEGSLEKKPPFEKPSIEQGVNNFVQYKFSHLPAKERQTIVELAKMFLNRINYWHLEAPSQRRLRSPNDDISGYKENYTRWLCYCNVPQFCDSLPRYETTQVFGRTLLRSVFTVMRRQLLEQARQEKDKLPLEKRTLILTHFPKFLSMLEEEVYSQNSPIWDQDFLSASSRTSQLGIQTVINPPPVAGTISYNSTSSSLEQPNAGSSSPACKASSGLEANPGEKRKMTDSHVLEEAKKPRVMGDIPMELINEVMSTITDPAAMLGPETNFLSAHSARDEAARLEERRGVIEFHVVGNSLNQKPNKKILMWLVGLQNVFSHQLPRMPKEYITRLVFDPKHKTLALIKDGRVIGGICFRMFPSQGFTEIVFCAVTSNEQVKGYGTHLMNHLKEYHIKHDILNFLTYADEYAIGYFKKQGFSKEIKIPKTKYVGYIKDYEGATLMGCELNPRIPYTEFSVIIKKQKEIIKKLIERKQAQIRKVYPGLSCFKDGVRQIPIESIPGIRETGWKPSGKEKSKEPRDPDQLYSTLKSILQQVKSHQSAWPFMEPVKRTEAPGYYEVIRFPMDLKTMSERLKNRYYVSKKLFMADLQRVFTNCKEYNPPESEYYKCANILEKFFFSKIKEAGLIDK
Bromodomain adjacent to zinc finger domain protein 2B, sequence (Q9UIF8 whole entry, the tested form may be a part): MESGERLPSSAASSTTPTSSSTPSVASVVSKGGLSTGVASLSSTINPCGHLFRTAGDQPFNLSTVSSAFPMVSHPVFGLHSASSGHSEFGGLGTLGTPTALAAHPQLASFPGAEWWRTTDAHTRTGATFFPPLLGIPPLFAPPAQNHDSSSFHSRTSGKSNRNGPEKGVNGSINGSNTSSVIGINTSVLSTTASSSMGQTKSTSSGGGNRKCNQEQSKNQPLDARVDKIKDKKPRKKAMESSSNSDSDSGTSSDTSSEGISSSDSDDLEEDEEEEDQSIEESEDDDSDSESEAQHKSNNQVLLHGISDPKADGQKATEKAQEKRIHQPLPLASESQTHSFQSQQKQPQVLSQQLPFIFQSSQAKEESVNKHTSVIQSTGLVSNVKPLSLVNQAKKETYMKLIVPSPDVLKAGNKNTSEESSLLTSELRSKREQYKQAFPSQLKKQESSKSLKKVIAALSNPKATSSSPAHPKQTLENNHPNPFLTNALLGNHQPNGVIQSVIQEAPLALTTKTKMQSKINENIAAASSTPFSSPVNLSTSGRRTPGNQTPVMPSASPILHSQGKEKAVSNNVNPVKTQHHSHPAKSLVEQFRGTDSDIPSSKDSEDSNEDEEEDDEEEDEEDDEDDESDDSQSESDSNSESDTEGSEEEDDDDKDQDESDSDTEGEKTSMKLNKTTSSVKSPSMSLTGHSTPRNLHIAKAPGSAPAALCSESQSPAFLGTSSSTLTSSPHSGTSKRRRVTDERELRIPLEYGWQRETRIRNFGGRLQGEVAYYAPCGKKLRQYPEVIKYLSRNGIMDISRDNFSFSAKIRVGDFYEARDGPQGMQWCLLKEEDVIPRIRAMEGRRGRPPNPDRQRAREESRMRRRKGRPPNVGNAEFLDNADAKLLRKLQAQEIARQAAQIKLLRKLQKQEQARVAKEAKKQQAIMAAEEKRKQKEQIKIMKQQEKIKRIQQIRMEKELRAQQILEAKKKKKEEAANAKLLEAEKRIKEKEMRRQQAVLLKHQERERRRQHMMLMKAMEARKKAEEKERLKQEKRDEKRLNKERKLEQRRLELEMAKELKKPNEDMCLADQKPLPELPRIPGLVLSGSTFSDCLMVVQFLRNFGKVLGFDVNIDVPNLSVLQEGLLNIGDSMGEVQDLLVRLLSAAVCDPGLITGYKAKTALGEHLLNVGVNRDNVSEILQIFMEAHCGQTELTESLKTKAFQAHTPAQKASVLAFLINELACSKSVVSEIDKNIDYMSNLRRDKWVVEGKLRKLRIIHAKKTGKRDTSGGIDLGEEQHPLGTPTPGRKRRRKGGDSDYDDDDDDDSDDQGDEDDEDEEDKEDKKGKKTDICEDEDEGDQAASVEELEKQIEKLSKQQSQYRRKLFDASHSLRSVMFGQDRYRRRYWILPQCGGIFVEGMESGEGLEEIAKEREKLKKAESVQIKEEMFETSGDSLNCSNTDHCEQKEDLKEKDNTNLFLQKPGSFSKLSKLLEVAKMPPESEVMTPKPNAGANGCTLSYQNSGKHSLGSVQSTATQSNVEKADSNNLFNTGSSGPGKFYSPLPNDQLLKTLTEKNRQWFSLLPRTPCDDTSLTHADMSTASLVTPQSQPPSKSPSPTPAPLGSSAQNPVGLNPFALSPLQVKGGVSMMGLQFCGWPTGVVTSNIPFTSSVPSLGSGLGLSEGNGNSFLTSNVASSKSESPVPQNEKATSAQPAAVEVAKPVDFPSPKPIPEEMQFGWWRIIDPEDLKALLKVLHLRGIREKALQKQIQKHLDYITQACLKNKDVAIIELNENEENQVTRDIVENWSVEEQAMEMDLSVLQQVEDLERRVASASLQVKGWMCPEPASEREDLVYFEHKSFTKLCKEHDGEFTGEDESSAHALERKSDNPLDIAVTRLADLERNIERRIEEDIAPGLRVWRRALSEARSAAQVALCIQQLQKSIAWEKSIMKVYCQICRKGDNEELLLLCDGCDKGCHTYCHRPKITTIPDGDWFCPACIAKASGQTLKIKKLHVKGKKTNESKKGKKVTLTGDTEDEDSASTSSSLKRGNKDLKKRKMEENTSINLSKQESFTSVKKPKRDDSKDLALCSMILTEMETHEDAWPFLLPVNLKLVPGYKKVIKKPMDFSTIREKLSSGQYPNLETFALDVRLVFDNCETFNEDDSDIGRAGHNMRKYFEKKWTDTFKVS

In general, IC50 refers to the concentration at which inhibition is half-maximal. What is called half-life is how long it takes for the measured level to halve. A word on the bioavailability: it is dose-corrected exposure relative to a reference, in per cent. Usually Cmax stands for the maximum level reached in the sampled fluid or tissue. For orientation: AUC(0-t) means exposure summed from dosing to a finite time, without extrapolation to infinity. Take `CC(=O)N1CCc2c(c(N3CCCc4cc(-c5cnn(C)c5)c(C(F)F)cc43)nn2C2CCOCC2)C1`: the Vd in [1] amounted to 0.81 L/kg; in [14], 1 L/kg. Further, the IC50 was 0.0013 µM in [2]; above 20 µM in data set [3]; above 20 µM in [4]; above 20 µM at Peregrin; above 20 µM in [5]; above 20 µM in [6]. Also, the fraction unbound at 4 h, 5 µM in [7] was 0.08; in data set [8] it was 0.19. For the same compound, the clearance is 8.8 mL/min/kg in data set [9] and 7.4 mL/min/kg in data set [10]. In addition, in data set [11], the half-life is 4.2 h. The bioavailability in data set [12] was determined as 93%; in [13], 94%. In data set [15], the Cmax worked out at 1600 nM. The AUC(0-t) in [16] came out at 8.5 µM·h. For the same compound, the solubility kinetic at 24 h, 200 µM in data set [17] came out at 76 µM (≈ 38.8 µg/mL).
Regarding `CNC(=O)N1CCc2c(c(N3CCCc4cc(-c5cnn(C)c5)c(C(F)F)cc43)nn2C2CCOCC2)C1`, the Vd in data set [1] is 0.6 L/kg; in data set [14] it was 1.5 L/kg. Besides, the IC50 in [2] was 0.0012 µM; in [3], above 18 µM; in data set [4], above 20 µM; on Peregrin it was 4.6 µM; in data set [5], above 20 µM; in data set [6] it was above 20 µM. Moreover, the IC50 against Cytochrome P450 1A2 is above 10 µM. For the same compound, the fraction unbound at 4 h, 5 µM in data set [7] was 0.06; in data set [8], 0.23. Also, the figures for the clearance in data set [9] and in [10] were 5.2 mL/min/kg and 18 mL/min/kg, respectively. Moreover, the half-life in data set [11] is 4.7 h. Further, the bioavailability in [12] amounted to 37%; in data set [13], 100%. The concentration in [15] peaked (Cmax) at 1900 nM. The compound also gave an AUC(0-t) in data set [16] of 2.5 µM·h. The Ratio IC50 in the data set filed under Homo sapiens is 4250. In data set [17], the solubility kinetic at 24 h, 200 µM is 95 µM (≈ 49.9 µg/mL). Further, in the data set on Mus musculus, the Imax was 87%. For the same compound, the Drug uptake entry in the data set on Plasma is “Active”.
